Screening results from PubChem BioAssay.
Compounds with a hit are over-represented: about 1.5% of the library has one in this group of screens.
VLA-4 inh: inhibition in a human VLA-4 binding assay | 330,000 tested, 0.2% active | AID 2557 | VLA-4 expressing cells, ligand binding flow cytometry | inhibition, % (about 7 µM as worked out from the volumes in the protocol); in the data active means inhibition above about 50%
SENP1 inh: blocks the human SENP1 SUMO protease catalytic domain. Q9P0U3. recombinant SENP1 catalytic domain, CyPet-SUMO1-YPet FRET cleavage. inhibition, % at 10 µM. 360,000 tested, 0.21% active. AID 624204;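 active means inhibition at least 30% at 10 µM, raw YFP signal under a set limit, fluorescence ratio 0.5 to 1.5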
Target sequence (Q9P0U3 419-644 limits assumed): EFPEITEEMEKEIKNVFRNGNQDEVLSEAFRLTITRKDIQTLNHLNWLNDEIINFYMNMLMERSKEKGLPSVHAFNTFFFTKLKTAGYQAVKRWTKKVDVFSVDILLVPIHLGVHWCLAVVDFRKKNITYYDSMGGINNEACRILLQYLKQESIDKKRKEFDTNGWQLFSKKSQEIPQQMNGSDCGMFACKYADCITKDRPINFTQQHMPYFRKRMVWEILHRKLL
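material = recombinant human SENP1 catalytic domain, His6-tagged | quantity = 20 pM enzyme | reagent = 25 nM SUMO1 FRET substrate | compound dosing = 10 µM single point, 0.5% DMSO | timing = 50 min enzyme reaction, room temperature, light-protected | detection = FRET, CFP and YFP emission | control set = no-enzyme low, enzyme-DMSO high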
Myeloid diff MLP: myeloid differentiation induction. ER-HoxA9 myeloid progenitors, lysozyme-GFP differentiation, flow cytometry. calls only at 10 µM. 360,000 tested, 1% active;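 active means normalized GFP-positive differentiation at or above the plate's own cutoff, the solvent-only control mean plus 3 SD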;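 further: cells exposed to compound for four days before flow analysis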
Platelet DG rel: platelet dense granule release activity | human platelet-rich plasma, SFLLRN dense granule ATP release, luminescence | inhibition, %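 (compounds screened at 7.5 µM in platelet-rich plasma)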 | 300,000 tested, 0.22% active | AID 1663;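 active means mean replicate score, as percent of positive control, at or above 50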
Myeloid diff CP1: myeloid differentiation induction; AID 651706; calls only; shares compounds with Myeloid diff MLP; ER-HoxA9 myeloid progenitors, GFP/Mac1 double-positive flow; 2,300 tested, 2% active;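 active means share of green or green-and-red cells above 9 and 9% in run 1 or 4 and 3% in run 2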
GFP autofluor: counter-screen for myeloid differentiation promoters: compound fluorescence; shares compounds with Myeloid diff MLP; ER-HoxA9 myeloid progenitors, no estrogen, GFP autofluorescence flow cytometry; vehicle wells 0%, positive control 100%; fluorescence response, % (test concentration not listed); 2,300 tested, 7.4% active; AID 651707;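 active means over 5% cells positive for green fluorescent reporter, or over 2% positive for both it and APC stain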
Numbers stand for hits; i = inactive; nt = no result shown; + = active, no number.

SMILES	VLA-4 inh	SENP1 inh	Myeloid diff MLP	Platelet DG rel	Myeloid diff CP1	GFP autofluor
COC(=O)c1ccc(NS(=O)(=O)c2ccc(S(=O)(=O)N3CCOCC3)cc2)cc1	i	i	i	nt	nt	nt
CCOC(=O)COc1ccc(C2CC(C)=NN2c2ccccc2)cc1 (stereo not given)	i	i	i	i	nt	nt
COC(=O)c1sc2ccccc2c1-n1cccc1C(=O)C(=O)Nc1ccccc1	i	i	i	i	i	i
Cc1ccc(C)c(N2N=C(C(=O)NCCN3C(=O)S/C(=C\c4cccnc4)C3=O)CCC2=O)c1	i	i	i	i	nt	nt
CC1=C(C(=O)Nc2ccccc2C(=O)NCc2ccccc2)SCCO1	i	i	i	i	nt	nt
CC[n+]1c(/C=C/c2ccc(N(C)C)cc2)ccc2ccccc21	i	i	nt	i	nt	nt
CCOc1ccc2nc(N3CCC(C(=O)N4CCN(C5CCCCC5)CC4)CC3)sc2c1	i	i	i	i	i	i
CCSc1cnn(-c2ccccc2)c(=O)c1Cl	i	i	i	i	nt	nt
Cc1c(C(=O)OC(C)C)[nH]c2c1C(=O)CC(C)(C)C2	i	i	+	i	i	i
COc1ccc(C(c2nnnn2-c2ccc(OC)cc2)N2CCN(C/C=C/c3ccccc3)CC2)cc1 (stereo not given)	nt	i	i	nt	nt	nt
C/C(N)=C(/C#N)C(=O)COC(=O)c1ccc(NC(N)=O)cc1	i	i	i	i	nt	nt
COc1ccc(NC(=O)c2cccc3c(-c4cnn(C)c4)coc23)cc1	nt	i	i	nt	nt	nt
c1ccc(CN2CCN(c3nc4ccccc4s3)CC2)cc1	i	i	i	i	nt	nt
CCn1c(=O)n(CC)c2cc(N3CCCC3)c(NC(=O)c3ccc(C)cc3)cc21	i	i	i	i	nt	nt
CC1CCCN(CCCN2C(=O)C3C(C(=O)Nc4ccc(Cl)cc4)C4C=CC3(O4)C2C(=O)NC2CCCCC2)C1 (stereo not given)	i	i	i	i	nt	nt
Cc1ccc(NC(=O)/C(=C\c2ccco2)NC(=O)c2ccco2)cc1	i	i	i	i	nt	nt
CC(=O)Nc1ccc(S(=O)(=O)Nc2nc3ccccc3nc2Sc2nncn2C)cc1	i	i	i	i	nt	nt
COc1ccc(C(=O)N/N=C/c2ccccn2)cc1OC	i	i	i	i	nt	nt
CC(C)N1CCc2c(sc(NC(=O)c3nc4ccccc4s3)c2C(N)=O)C1	i	i	+	i	i	i
COc1ccc(/C=C/C(=O)Nc2ccc(C)c(S(=O)(=O)N3CCOCC3)c2)cc1	i	i	i	nt	i	i
COc1cc(NC(=O)c2cccc3c(-c4cnn(C)c4)coc23)cc(OC)c1OC	nt	i	+	nt	i	26
O=C(CC1C(=O)NCCN1Cc1cccc(Oc2ccccc2)c1)NCCc1ccccn1 (stereo not given)	i	i	+	i	i	i
CCCCn1c(SCC(=O)N2CCC(C)CC2)nc2cc(S(N)(=O)=O)ccc21	i	i	+	i	i	i
COc1ccc(CNc2ncnc3c2[nH]c2ccccc23)cc1	i	i	i	i	nt	nt
Cn1cc(-c2cccc(C(F)(F)F)c2)cc(C#N)c1=O	i	i	+	i	i	i
SMILES	VLA-4 inh	SENP1 inh	Myeloid diff MLP	Platelet DG rel	Myeloid diff CP1	GFP autofluor
O=C(NCCN1CCOCC1)N1CCOCC1	i	i	i	i	i	i
COc1ccc(N2C(=O)CC(NCCNc3ccc([N+](=O)[O-])cn3)C2=O)cc1 (stereo not given)	i	i	i	i	i	i
COc1ccc(CNC(=O)CCS(=O)(=O)c2ccc3c(c2)NC(=O)CS3)cc1	i	i	i	i	nt	nt
CC(=O)Nc1ccc(NCc2ccc(C)s2)cc1	i	i	i	i	nt	nt
CN(C)S(=O)(=O)c1ccc(Cl)c(C(=O)NCc2ccco2)c1	i	i	i	i	nt	nt
N#CCC(=O)Nc1ccc(C(=O)NCCC(c2ccccc2)c2ccccc2)cc1	i	i	+	i	i	i
O=C(/C=C/c1cccc(F)c1)Nc1cc(S(=O)(=O)N2CCOCC2)ccc1Cl	i	i	i	nt	i	i
CC(C)NC(=O)N1Cc2cc(C(=O)NC3CCCCC3)nc(-c3cccc(-c4cccnc4)c3)c2[C@@H]1CCO	nt	i	i	nt	nt	nt
COc1cccc(NCc2cc3c(C(C)(C)C)nn(-c4ccccc4)c3[nH]c2=O)c1	i	i	+	i	i	i
Cc1ccccc1NS(=O)(=O)c1ccc(OCC(=O)N2CCCCC2)cc1	i	i	+	i	i	i
COC(=O)c1cc2c(=O)c3ccccc3oc2nc1/C=C/N(C)C	i	i	+	i	+	i
COc1ccc(-c2sc(Nc3ccccc3)n[n+]2-c2ccc(F)cc2)c(C)c1C	i	i	i	i	i	4.2
Cc1cc2c(n1-c1ccc(Br)cc1)CC(C)(C)CC2=O	i	i	i	i	i	i
CC1CC(C)CN(c2ncc3c(n2)CC(c2ccccc2)CC3=O)C1 (stereo not given)	i	i	+	i	i	i
Cc1c(C(=O)N2CCN(c3ccccc3)CC2)sc2ncnc(N3CCN(c4ccccn4)CC3)c12	i	i	+	i	i	i
N#Cc1nn(-c2ccccc2)nc1N1CCCCC1	i	i	+	i	i	i
COc1ccc(-c2sc(C(=O)c3ccc(Cl)cc3Cl)cc2CC(=O)O)cc1	i	i	+	i	i	i
CCN(CC)CCNC(=O)c1cn(C)c2ccc(S(=O)(=O)N(C)C3CCCCC3)cc2c1=O	i	i	i	i	i	i
COc1ccc(CCN(C)C2CCCN(S(=O)(=O)c3ccc(C)cc3)C2)cc1OC (stereo not given)	i	i	i	i	nt	nt
CCCCOC(=O)C1=C(C)NC(=O)NC1c1ccc([N+](=O)[O-])s1 (stereo not given)	i	i	+	i	i	i
CC1(C)O[C@@H]2[C@H](O1)[C@@H](COS(=O)(=O)O)O[C@H]2n1cc(Br)c(=O)[nH]c1=O	i	i	+	nt	i	i
COc1ccc(-c2ccc(C(=O)NCc3ccc(N4CCN(C)CC4)cc3)c3occc23)c(C)c1	nt	i	+	nt	i	i
CSc1ccccc1NC(=O)CSCc1nc2sc(C)c(C)c2c(=O)[nH]1	i	i	i	i	nt	nt
CCCn1c(N)c(C(=O)COc2ccc(Br)cc2F)c(=O)n(C)c1=O	i	i	i	i	nt	nt
Cn1c(C(=O)NCCN2CCOCC2)cc2c(=O)n3ccccc3nc21	i	i	i	i	nt	nt
SMILES	VLA-4 inh	SENP1 inh	Myeloid diff MLP	Platelet DG rel	Myeloid diff CP1	GFP autofluor
COc1ccc(C)cc1Nc1nc(N)c2ccccc2n1	i	i	i	i	nt	nt
O=C(COC(=O)c1ccc(NS(=O)(=O)c2cccs2)cc1O)NCc1ccccc1	i	i	i	i	i	i
O=C(COC(=O)c1cc(=O)[nH]c2ccccc12)NCc1ccccc1Cl	i	i	i	nt	nt	nt
CC(=O)c1ccc(OCc2cc(C(=O)NC3CCCCC3)no2)cc1	i	i	i	i	nt	nt
COc1ccc(NC(=O)CSc2nnc(NC(=O)c3ccccc3C(=O)O)s2)cc1	i	i	nt	i	nt	nt
COc1cccc(N2CCN(S(=O)(=O)c3ccc4c(c3)NC(=O)C(C)C(=O)N4)CC2)c1 (stereo not given)	i	i	i	i	nt	nt
COc1ccccc1CNC(=O)c1ccc(CS(=O)(=O)c2ccc(C)cc2)o1	i	i	i	i	nt	nt
O=c1[nH]c2ccccc2n2c(C(F)(F)F)nnc12	i	i	+	i	i	5.7
